From ChEMBL document CHEMBL1255245, “Relative replication capacity and selective advantage profiles of protease inhibitor-resistant hepatitis C virus (HCV) NS3 protease mutants in the HCV genotype 1b replicon system” (Antimicrob Agents Chemother, 2008)

Legend:
Hepatitis C virus [1] = test: Selectivity ratio of EC50 for Hepatitis C virus genotype 1b N expressing NS3 V170A mutant infected in human HuH7 cells to EC50 for Hepatitis C virus genotype 1b N expressing wild type NS3 infected in human HuH7 cells; type: functional, Hepacivirus hominis, genotype 1b strain N, Huh-7
Procedure, shortened: (§1)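 Change in resistance: mutant replicon EC50 divided by wild-type 1b N replicon EC50 for the same drug. Both EC50s come from 4-day transient-replication assays in electroporated Huh7 cells with a firefly luciferase read-out, fitted from triplicate-well means. Mean of at least three experiments.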

Hepatitis C virus [2] = test: Selectivity ratio of EC50 for Hepatitis C virus genotype 1b N expressing NS3 A156S mutant infected in human HuH7 cells to EC50 for Hepatitis C virus genotype 1b N expressing wild type NS3 infected in human HuH7 cells; type: functional, Hepacivirus hominis, genotype 1b strain N, Huh-7; procedure, shortened: as §1
Hepatitis C virus [3] = test: Selectivity ratio of EC50 for Hepatitis C virus genotype 1b N expressing NS3 A156V mutant infected in human HuH7 cells to EC50 for Hepatitis C virus genotype 1b N expressing wild type NS3 infected in human HuH7 cells; type: functional, Hepacivirus hominis, genotype 1b strain N, Huh-7; procedure, shortened: as §1
Hepatitis C virus [4] = test: Selectivity ratio of EC50 for Hepatitis C virus genotype 1b N expressing NS3 V170A mutant infected in human HuH7 cells to EC50 for Hepatitis C virus genotype 1b N expressing wild type NS3 infected in human HuH7 cells at 10 nM; type: functional, Hepacivirus hominis, genotype 1b strain N, Huh-7
Hepatitis C virus [5] = test: Selectivity ratio of EC50 for Hepatitis C virus genotype 1b N expressing NS3 T54A mutant infected in human HuH7 cells to EC50 for Hepatitis C virus genotype 1b N expressing wild type NS3 infected in human HuH7 cells; type: functional, Hepacivirus hominis, genotype 1b strain N, Huh-7; procedure, shortened: as §1
Hepatitis C virus [6] = test: Selectivity ratio of EC50 for Hepatitis C virus genotype 1b N expressing NS3 A156T mutant infected in human HuH7 cells to EC50 for Hepatitis C virus genotype 1b N expressing wild type NS3 infected in human HuH7 cells; type: functional, Hepacivirus hominis, genotype 1b strain N, Huh-7; procedure, shortened: as §1
Hepatitis C virus [7] = test: Selectivity ratio of EC50 for Hepatitis C virus genotype 1b N expressing NS3 R155Q mutant infected in human HuH7 cells to EC50 for Hepatitis C virus genotype 1b N expressing wild type NS3 infected in human HuH7 cells; type: functional, Hepacivirus hominis, genotype 1b strain N, Huh-7; procedure, shortened: as §1
Hepatitis C virus [8] = test: Selectivity ratio of EC50 for Hepatitis C virus genotype 1b N expressing NS3 D168V mutant infected in human HuH7 cells to EC50 for Hepatitis C virus genotype 1b N expressing wild type NS3 infected in human HuH7 cells; type: functional, Hepacivirus hominis, genotype 1b strain N, Huh-7; procedure, shortened: as §1
Hepatitis C virus [9] = test: Selectivity ratio of EC50 for Hepatitis C virus genotype 1b N expressing NS3 R155Q mutant infected in human HuH7 cells to EC50 for Hepatitis C virus genotype 1b N expressing wild type NS3 infected in human HuH7 cells at 100 nM; type: functional, Hepacivirus hominis, genotype 1b strain N, Huh-7
Hepatitis C virus [10] = test: Selectivity ratio of EC50 for Hepatitis C virus genotype 1b N expressing NS3 V36M mutant infected in human HuH7 cells to EC50 for Hepatitis C virus genotype 1b N expressing wild type NS3 infected in human HuH7 cells; type: functional, Hepacivirus hominis, genotype 1b strain N, Huh-7; procedure, shortened: as §1
Hepatitis C virus [11] = test: Selectivity ratio of EC50 for Hepatitis C virus genotype 1b N expressing NS3 R155K mutant infected in human HuH7 cells to EC50 for Hepatitis C virus genotype 1b N expressing wild type NS3 infected in human HuH7 cells at 10 nM; type: functional, Hepacivirus hominis, genotype 1b strain N, Huh-7
Hepatitis C virus [12] = test: Selectivity ratio of EC50 for Hepatitis C virus genotype 1b N expressing NS3 A156T mutant infected in human HuH7 cells to EC50 for Hepatitis C virus genotype 1b N expressing wild type NS3 infected in human HuH7 cells at 100 nM; type: functional, Hepacivirus hominis, genotype 1b strain N, Huh-7
Hepatitis C virus [13] = test: Selectivity ratio of EC50 for Hepatitis C virus genotype 1b N expressing NS3 R155K mutant infected in human HuH7 cells to EC50 for Hepatitis C virus genotype 1b N expressing wild type NS3 infected in human HuH7 cells; type: functional, Hepacivirus hominis, genotype 1b strain N, Huh-7; procedure, shortened: as §1
Hepatitis C virus [14] = test: Selectivity ratio of EC50 for Hepatitis C virus genotype 1b N expressing NS3 V36M/R155K double mutant infected in human HuH7 cells to EC50 for Hepatitis C virus genotype 1b N expressing wild type NS3 infected in human HuH7 cells; type: functional, Hepacivirus hominis, genotype 1b strain N, Huh-7; procedure, shortened: as §1
Hepatitis C virus [15] = test: Selectivity ratio of EC50 for Hepatitis C virus genotype 1b N expressing NS3 D168V mutant infected in human HuH7 cells to EC50 for Hepatitis C virus genotype 1b N expressing wild type NS3 infected in human HuH7 cells at 10 nM; type: functional, Hepacivirus hominis, genotype 1b strain N, Huh-7
Hepatitis C virus [16] = test: Antiviral activity against wild-type Hepatitis C virus genotype 1b N infected in human Huh7 cells; type: functional, organism-based, Hepacivirus hominis; conditions: genotype 1b strain N, Huh-7
Procedure, shortened: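 Transient replication: firefly-luciferase replicon RNA (genotype 1b N strain) transcribed in vitro and electroporated into Huh7 cells, plated in DMEM with 10% FBS. Luciferase read at 4 h to gauge transfection/translation. Drug dilutions added to a second plate set, incubated 4 days at 37°C, then luciferase measured. Triplicate samples per experiment; EC50 fitted from means; at least three experiments.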

Hepatitis C virus [17] = test: Selectivity ratio of EC50 for Hepatitis C virus genotype 1b N expressing NS3 D168A mutant infected in human HuH7 cells to EC50 for Hepatitis C virus genotype 1b N expressing wild type NS3 infected in human HuH7 cells; type: functional, Hepacivirus hominis, genotype 1b strain N, Huh-7; procedure, shortened: as §1
Hepatitis C virus [18] = test: Selectivity ratio of EC50 for Hepatitis C virus genotype 1b N expressing NS3 D168V mutant infected in human HuH7 cells to EC50 for Hepatitis C virus genotype 1b N expressing wild type NS3 infected in human HuH7 cells at 100 nM; type: functional, Hepacivirus hominis, genotype 1b strain N, Huh-7
Hepatitis C virus [19] = test: Selectivity ratio of EC50 for Hepatitis C virus genotype 1b N expressing NS3 R155K mutant infected in human HuH7 cells to EC50 for Hepatitis C virus genotype 1b N expressing wild type NS3 infected in human HuH7 cells at 100 nM; type: functional, Hepacivirus hominis, genotype 1b strain N, Huh-7
Hepatitis C virus [20] = test: Selectivity ratio of EC50 for Hepatitis C virus genotype 1b N expressing NS3 V170A mutant infected in human HuH7 cells to EC50 for Hepatitis C virus genotype 1b N expressing wild type NS3 infected in human HuH7 cells at 100 nM; type: functional, Hepacivirus hominis, genotype 1b strain N, Huh-7
Hepatitis C virus [21] = test: Selectivity ratio of EC50 for Hepatitis C virus genotype 1b N expressing NS3 R155Q mutant infected in human HuH7 cells to EC50 for Hepatitis C virus genotype 1b N expressing wild type NS3 infected in human HuH7 cells at 10 nM; type: functional, Hepacivirus hominis, genotype 1b strain N, Huh-7
Hepatitis C virus [22] = test: Selectivity ratio of EC50 for Hepatitis C virus genotype 1b N expressing NS3 A156T mutant infected in human HuH7 cells to EC50 for Hepatitis C virus genotype 1b N expressing wild type NS3 infected in human HuH7 cells at 10 nM; type: functional, Hepacivirus hominis, genotype 1b strain N, Huh-7
Hepatitis C virus [23] = test: Selectivity ratio of EC50 for Hepatitis C virus genotype 1b N expressing NS3 R155K mutant infected in human HuH7 cells to EC50 for Hepatitis C virus genotype 1b N expressing wild type NS3 infected in human HuH7 cells at >10 nM; type: functional, Hepacivirus hominis, genotype 1b strain N, Huh-7

Row | Compound | Ratio EC50 (Hepatitis C virus [1]) | Ratio EC50 (Hepatitis C virus [2]) | Ratio EC50 (Hepatitis C virus [3]) | Ratio EC50 (Hepatitis C virus [5]) | Ratio EC50 (Hepatitis C virus [6]) | Ratio EC50 (Hepatitis C virus [7]) | Ratio EC50 (Hepatitis C virus [8]) | Ratio EC50 (Hepatitis C virus [10]) | Ratio EC50 (Hepatitis C virus [13]) | Ratio EC50 (Hepatitis C virus [14]) | EC50 (Hepatitis C virus [16]) [nM] | Ratio EC50 (Hepatitis C virus [17]) | also measured
1 | COc1ccc2c(O[C@@H]3C[C@H]4C(=O)N[C@]5(C(=O)O)C[C@H]5/C=C\CCCCC[C@H](NC(=O)OC5CCCC5)C(=O)N4C3)cc(-c3csc(NC(C)C)n3)nc2c1 [CILUPREVIR] | 1.5 | 28 | 445 | 0.6 | 366.6 | 29.6 | 193.6 | 0.8 | 147.5 | 139.9 | 1.5 | 63.3 | Ratio EC50 (Hepatitis C virus [4]): 7; Ratio EC50 (Hepatitis C virus [9]): 660; Ratio EC50 (Hepatitis C virus [11]): 7; Ratio EC50 (Hepatitis C virus [12]): 660; Ratio EC50 (Hepatitis C virus [15]): 7; Ratio EC50 (Hepatitis C virus [18]): 660; Ratio EC50 (Hepatitis C virus [19]): 660; Ratio EC50 (Hepatitis C virus [20]): 660; Ratio EC50 (Hepatitis C virus [21]): 7; Ratio EC50 (Hepatitis C virus [22]): 7
2 | CC(C)(C)OC(=O)N[C@H]1CCCCC/C=C\[C@@H]2C[C@@]2(C(=O)NS(=O)(=O)C2CC2)NC(=O)[C@@H]2C[C@@H](OC(=O)N3Cc4cccc(F)c4C3)CN2C1=O [DANOPREVIR] | 1.2 | 40 | 7.1 | 0.9 | 96 | 6.1 | 14.9 | 0.7 | 89.3 | 55.7 | 0.3 | 14 | Ratio EC50 (Hepatitis C virus [23]): 33
3 | CCC[C@H](NC(=O)[C@@H]1[C@H]2CCC[C@H]2CN1C(=O)[C@@H](NC(=O)[C@@H](NC(=O)c1cnccn1)C1CCCCC1)C(C)(C)C)C(=O)C(=O)NC1CC1 [TELAPREVIR] | – | 19 | 63.1 | 6.7 | 96.3 | 1.3 | 0.2 | 0.7 | 5.4 | 3.3 | 320 | 0.1 | –
